ChEMBL document CHEMBL5042523, “Novel Macrocyclic Peptidomimetics Targeting the Polo-Box Domain of Polo-Like Kinase 1” (J Med Chem, 2022)
Active and inactive are the calls of the source. The calls are words filed in the database; no cut-off is given here. Where a SMILES comes first, the peptide text is derived from it. [ ]: non-standard residue; d: D form. pT = C[C@@H](OP(=O)(O)O)[C@H](N)C(=O)O

Experiments:
[1] = Drug uptake in Wistar rat administered iv measured after 5 to 30 mins by PET imaging analysis; format: ADME, organism-based; conditions: in vivo, time 5-30 min
[2] = target: Serine/threonine-protein kinase PLK2 (Homo sapiens) (UniProt Q9NYY3); test: Binding affinity to PlK2-PBD (unknown origin) using 5-carboxyfluorescein-Ahx-GPMQTS-pT-PKNG as substrate measured after 30 min by fluorescence polarization assay
Summary of the method: (§1)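 Competitive fluorescence polarization. E. coli-purified PBD used at its EC85 with 10 nM (final) 5-carboxyfluorescein-labelled phosphopeptide: GPMQTS-pT-PKNG probe for Plk2, GPLATS-pT-PKNG probe for Plk3. Buffer was 10 mM Tris-Cl pH 8.0, 1 mM EDTA, 50 mM NaCl, 0.01% NP-40, with test peptide over a concentration range. Polarization read 30 min after mixing. Three independent experiments.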

[3] = target: Serine/threonine-protein kinase PLK3 (Homo sapiens) (UniProt Q9H4B4); test: Binding affinity to PlK3-PBD (unknown origin) using 5-carboxyfluorescein-Ahx-GPLATS-pT-PKNG as substrate measured after 30 min by fluorescence polarization assay; summary of the method: as §1
HeLa = test: Antiproliferative activity against human HeLa cell assessed as viable cells measured after 2 days by MTS assay; format: functional, cell-based; conditions: time 2.0 day
Summary of the method: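 HeLa cells, asynchronously growing, seeded at 2000 cells/100 μL in triplicate. Compound added for 24 h, then medium replaced and compound given for another 24 h (48 h continuous). MTS reagent added for 1–4 h at 37 °C, 5% CO2. Absorbance read at 490 nm. Three independent experiments, mean relative signal with s.d.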

Serine/threonine-protein kinase PLK3 (Homo sapiens), sequence (Q9H4B4 whole entry, looked up): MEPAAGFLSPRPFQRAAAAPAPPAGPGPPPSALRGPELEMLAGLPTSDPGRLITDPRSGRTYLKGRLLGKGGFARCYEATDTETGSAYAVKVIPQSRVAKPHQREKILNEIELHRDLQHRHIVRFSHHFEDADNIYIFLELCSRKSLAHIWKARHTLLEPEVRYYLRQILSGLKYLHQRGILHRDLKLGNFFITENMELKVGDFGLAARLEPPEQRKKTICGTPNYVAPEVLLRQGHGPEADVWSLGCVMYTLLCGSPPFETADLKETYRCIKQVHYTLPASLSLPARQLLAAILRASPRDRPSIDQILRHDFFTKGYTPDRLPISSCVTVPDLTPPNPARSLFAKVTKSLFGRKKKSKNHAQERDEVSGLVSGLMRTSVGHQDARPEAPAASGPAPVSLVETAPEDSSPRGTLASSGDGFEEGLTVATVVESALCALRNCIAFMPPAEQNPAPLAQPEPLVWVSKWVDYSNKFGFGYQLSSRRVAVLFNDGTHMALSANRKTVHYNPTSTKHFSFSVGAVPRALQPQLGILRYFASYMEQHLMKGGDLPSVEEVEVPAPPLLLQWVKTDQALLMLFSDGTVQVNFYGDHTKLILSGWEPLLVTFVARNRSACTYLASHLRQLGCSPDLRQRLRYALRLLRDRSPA
Serine/threonine-protein kinase PLK2 (Homo sapiens), sequence (Q9NYY3 whole entry, looked up): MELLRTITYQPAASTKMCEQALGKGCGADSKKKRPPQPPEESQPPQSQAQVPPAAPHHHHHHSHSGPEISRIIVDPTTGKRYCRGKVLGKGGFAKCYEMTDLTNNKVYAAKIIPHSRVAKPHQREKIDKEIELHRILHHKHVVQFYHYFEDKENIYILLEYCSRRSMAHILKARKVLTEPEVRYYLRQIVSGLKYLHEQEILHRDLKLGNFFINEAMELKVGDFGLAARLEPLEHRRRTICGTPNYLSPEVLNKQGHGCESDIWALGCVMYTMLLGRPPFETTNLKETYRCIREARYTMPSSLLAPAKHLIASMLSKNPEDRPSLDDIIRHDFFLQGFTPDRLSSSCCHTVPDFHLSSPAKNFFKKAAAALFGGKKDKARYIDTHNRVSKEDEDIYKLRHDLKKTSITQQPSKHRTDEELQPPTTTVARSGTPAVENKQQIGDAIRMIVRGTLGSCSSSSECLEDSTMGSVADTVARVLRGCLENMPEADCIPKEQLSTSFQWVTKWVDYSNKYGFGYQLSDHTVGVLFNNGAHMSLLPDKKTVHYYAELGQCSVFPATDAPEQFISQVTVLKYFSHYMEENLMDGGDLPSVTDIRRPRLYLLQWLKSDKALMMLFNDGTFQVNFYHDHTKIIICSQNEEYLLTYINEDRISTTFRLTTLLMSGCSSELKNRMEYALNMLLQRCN

Compound	Drug uptake [1]	Activity [2]	Activity [3]	Activity (HeLa)
COC(=O)[C@H](CC(C)C)NC(=O)[C@@H]1CCCN1C(=O)[C@@H](NC(=O)[C@H](CO)NC(=O)[C@H](CCC(N)=O)NC(=O)[C@H](CCSC)NC(=O)[C@@H]1CCCN1)[C@@H](C)OP(=O)(O)O (H-PMQS[pT]PL-OMe)	Not Active	–	–	–
COC(=O)[C@H](CC(C)C)NC(=O)[C@@H]1CC[C@H]2OCCNC(=O)CC[C@H](NC(=O)c3cc(OCC(C)C)cc(OCC(C)C)c3)C(=O)N[C@@H](CO)C(=O)N[C@@H]([C@@H](C)OP(=O)(O)O)C(=O)N21	–	inactive	inactive	Active
